Source: ChEMBL document CHEMBL1681688, “Design and evaluation of a 2-(2,3,6-trifluorophenyl)acetamide derivative as an agonist of the GPR119 receptor” (Bioorg Med Chem Lett, 2011)

Columns and labels:
[1] = Lipophilicity, log D of the compound; format: physicochemical; details: octanol/water
[2] = Intrinsic clearance in human liver microsomes; format: ADME, Microsome
[3] = biological target: T1, Glucose-dependent insulinotropic receptor (Homo sapiens) (UniProt Q8TDV5); experiment: Intrinsic activity against human GPR119 receptor expressed in HEK293 cells assessed as beta-lactamase production by cAMP response element assay; format: functional, cell-based
T1 sequence (whole entry): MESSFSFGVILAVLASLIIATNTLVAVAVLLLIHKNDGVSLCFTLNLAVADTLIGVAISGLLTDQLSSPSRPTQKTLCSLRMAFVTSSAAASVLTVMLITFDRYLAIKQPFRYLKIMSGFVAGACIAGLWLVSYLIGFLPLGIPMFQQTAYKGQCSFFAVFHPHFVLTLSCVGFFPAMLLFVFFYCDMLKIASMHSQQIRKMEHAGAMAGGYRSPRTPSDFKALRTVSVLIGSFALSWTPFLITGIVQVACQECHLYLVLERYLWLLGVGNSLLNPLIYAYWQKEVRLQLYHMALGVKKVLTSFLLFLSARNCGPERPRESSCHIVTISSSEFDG
Method in brief: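 Human recombinant cell-based cAMP functional assay, read as intrinsic activity. The number of runs varies by compound, with SD reported where n >2.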

[4] = biological target: T2, Glucose-dependent insulinotropic receptor (Homo sapiens, UniProt Q8TDV5); experiment: Agonist activity against human GPR119 receptor expressed in HEK293 cells assessed as beta-lactamase production by cAMP response element assay; format: functional, cell-based
T2 sequence (Q8TDV5 whole entry): T1 sequence (whole entry)

Compound	logD [1]	CLint scaled [2] [mL/min/kg]	Intrinsic activity [3] [%]	EC50 [4] [µM]
CC(CNC(=O)Cc1ccc(-n2cnnn2)cc1)C1CCN(C(=O)OC(C)(C)C)CC1 (stereo not drawn)		> 270	72	0.267
CC(CNC(=O)Cc1ccc(S(C)(=O)=O)cc1)C1CCN(C(=O)OC(C)(C)C)CC1 (stereo not drawn)		136	47	0.884
CC1(OC(=O)N2CCC([C@@H](F)CNC(=O)Cc3c(F)ccc(F)c3F)CC2)CC1	3.4	63.8	100	1.38
CC(CNC(=O)Cc1cccc(F)c1)C1CCN(C(=O)OC(C)(C)C)CC1 (stereo not drawn)		> 300	102	0.34
CC1(OC(=O)N2CCC(CCNC(=O)Cc3c(F)ccc(F)c3F)CC2)CC1	3.5		111	0.868
CC(CNC(=O)Cc1cc(F)ccc1F)C1CCN(C(=O)OC(C)(C)C)CC1 (stereo not drawn)		> 300	104	0.078
CC(CNC(=O)Cc1ccccc1)C1CCN(C(=O)OC(C)(C)C)CC1 (stereo not drawn)		247	100	5.98

The remaining molecules from weak to strong by EC50 [4], led by results:

logD [1]	CLint scaled [2] [mL/min/kg]	Intrinsic activity [3] [%]	EC50 [4] [µM]	Compound
	> 300	97	0.808	CC(CNC(=O)Cc1ccccc1F)C1CCN(C(=O)OC(C)(C)C)CC1 (stereo not drawn)
3.4		68	0.409	CC(C)OC(=O)N1CCC(CCNC(=O)Cc2c(F)ccc(F)c2F)CC1
3.9	187	97	0.236	C[C@@H](CNC(=O)Cc1c(F)ccc(F)c1F)C1CCN(C(=O)OC2(C)CC2)CC1
3.9		101	0.12	CC(CNC(=O)Cc1c(F)cccc1F)C1CCN(C(=O)OC(C)(C)C)CC1 (stereo not drawn)
3.4	42.4	107	0.08	CC1(OC(=O)N2CCC([C@H](F)CNC(=O)Cc3c(F)ccc(F)c3F)CC2)CC1
	> 300	107	0.075	CC(CNC(=O)Cc1cccc(F)c1F)C1CCN(C(=O)OC(C)(C)C)CC1 (stereo not drawn)
3.9	> 300	124	0.044	C[C@H](CNC(=O)Cc1c(F)ccc(F)c1F)C1CCN(C(=O)OC2(C)CC2)CC1
4	205	88	0.032	CC(C)OC(=O)N1CCC(C(C)CNC(=O)Cc2c(F)ccc(F)c2F)CC1 (stereo not drawn)
	230	87	0.013	CC(CNC(=O)Cc1c(F)ccc(F)c1F)C1CCN(C(=O)OC(C)(C)C)CC1 (stereo not drawn)
